Data on 1 molecule can be found in paper PMC3057960 (Cancer research, 2010).

SMILES strings stand for the structures. Peptide text beside a SMILES is read from it.

The nature of data set [1]: Stability in mouse serum by radio HPLC. As to conditions: tracer in PBS with equal volume of mouse serum, 37°C, 4 hours. In kind it is in vitro ADME. In outline: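 Radiotracer in PBS was mixed with an equal volume of mouse serum and incubated at 37°C. Samples taken at 1 and 4 hours were quenched with one volume of solvent A (99.9% H2O, 0.1% TFA) plus one volume of DMF, centrifuged, passed through a 0.2 micron spin filter and analysed by radio HPLC.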

A short description of data set [2]: Repeated imaging in immunocompetent mice, immune response. In kind it is in vivo, mouse. As to conditions: up to 6 imaging sessions over 8 months, data not shown.
A short description of data set [3]: Ex vivo biodistribution in healthy mice. Conditions: mouse, iv, total radioactivity. In outline: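 Healthy mice (N=5) were anaesthetised and given 66.3-70.6 μCi (2.45-2.61 MBq) of radiolabelled test compound in 150 μl PBS by tail vein, then euthanised 1 hour post-injection. Organs were removed, weighed and gamma counted, giving %ID/g or %ID/cm3. Soft-tissue density was taken as 1 g/cm3. Lung density was lung weight divided by CT volume from pre-injection CT. Mean ± standard error mean.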

The nature of data set [4]: In vivo stability: urine metabolite analysis by radio HPLC. As to conditions: mouse urine collected 1 hour post-injection, 3 mice. The essentials:
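Urine was collected 1 hour after tail-vein injection of radiolabelled test compound (66.3-70.6 μCi in 150 μl PBS) from 3 of the healthy biodistribution mice. Samples were diluted to 1 mL with solvent A (99.9% H2O, 0.1% TFA) and analysed by radio HPLC.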

For `CC(C)C[C@@H]1NC(=O)[C@@H]2CSSC[C@@H](C(=O)NCC(N)=O)NC(=O)[C@H](Cc3ccccc3)NC(=O)CNC(=O)[C@H](CC(N)=O)NC(=O)[C@@H]3CCCN3C(=O)CNC(=O)[C@@H]3CSSC[C@H](NC(=O)[C@H]([C@@H](C)O)NC(=O)[C@H](CC(C)C)NC(=O)[C@@H]4CCCN4C(=O)[C@@H]4CCCN4C(=O)[C@H](CC(N)=O)NC(=O)[C@H](CC(=O)O)NC(=O)CNC(=O)[C@H](CCCNC(=N)N)NC(=O)[C@@H]4CCCN4C(=O)[C@H](CCCNC(=N)N)NC(=O)[C@@H]4CCCN4C(=O)[C@@H](NC(=O)CNC(=O)CN4CCN(CC(=O)O)CCN(CC(=O)O)CCN(CC(=O)O)CC4)CSSC[C@H](NC(=O)CNC(=O)[C@H](C)NC1=O)C(=O)N[C@@H](C(C)C)C(=O)N3)C(=O)N[C@@H](CO)C(=O)N[C@@H](CCC(N)=O)C(=O)N[C@@H](CC(=O)O)C(=O)N[C@@H](CO)C(=O)N[C@@H](CC(=O)O)C(=O)N2` [^64Cu-DOTA-knottin 2.5F, metal not drawn] (HELM PEPTIDE1{[O=C(O)CN1CCN(CC(=O)O)CCN(CC(=O)[*:2])CCN(CC(=O)O)CC1].G.C.P.R.P.R.G.D.N.P.P.L.T.C.S.Q.D.S.D.C.L.A.G.C.V.C.G.P.N.G.F.C.G.[am]}$PEPTIDE1,PEPTIDE1,3:R3-25:R3|PEPTIDE1,PEPTIDE1,15:R3-27:R3|PEPTIDE1,PEPTIDE1,21:R3-33:R3$$$V2.0; N-terminus and C-terminus assumed), in data set [1], the Serum stability entry was “highly stable”. Moreover, the “Acute immune response on repeated imaging” value in data set [2] is “without the observation of an acute immune response”. For the same molecule, the tissue uptake per volume at 1 h was 11.4 ± 1.45 %ID/mL in data set [3] (kidneys) and 1.28 to 2.53 %ID/mL in data set [3] (stomach, intestine, spleen, liver). In addition, in data set [4], the “Stability in vivo, excretion in urine” value is “mainly excreted intact”.
